Measurements as given in ChEMBL document CHEMBL5712071, “BET bromodomain protein inhibition is a therapeutic option for medulloblastoma” (Oncotarget, 2013).
The source made the active and inactive calls. The calls are words filed in the database; no cut-off is given here.

Tests used:
ONS-76 [1] = assay: Antiproliferative activity against human ONS-76 cells at 500 nM incubated for 72 hrs by BrdU ELISA method; format: functional, cell-based
How it was run: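 Cells seeded in triplicate at 2 × 10^3 per well with 24h adherence, then treated with 500 nM JQ1 or DMSO control for 72h. Proliferation was measured by BrdU incorporation ELISA. Experiments were run independently at least 3 times.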

ONS-76 [2] = assay: Induction of senescence in human ONS-76 cells assessed as increase in population of cells in G1 phase at 500 nM incubated for 72 hrs by fluorometric SA-beta-gal activity assay; format: functional, cell-based
How it was run: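 Senescence read as fluorometric SA-β-gal activity. Cells seeded 2 × 10^3 per well in triplicate and allowed 24h to adhere, then exposed to 500 nM JQ1 or DMSO control for 72h. Assayed per kit protocol. Experiments repeated at least 3 times.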

UW228 [3] = assay: Anti-proliferative activity against human UW228 cells assessed as reduction in cell viability incubated for 72 hrs by MTT assay; format: functional, cell-based; settings: UW228, 72 h
How it was run: (§1)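 Cells seeded in triplicate at 2 × 10^3 per well and allowed to adhere for 24h. JQ1 was given as serial dilutions in full medium, 1nM-6µM, from a 10 mM DMSO stock. Viability was read by MTT at each time point and IC50 derived from dose-response curves. Culture media were RPMI 1640/10% FCS for HD-MB3 (plus 1% NEAA), ONS-76, Daoy and UW-228, and EMEM/10% FCS for D-283 and D-341.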

UW228 [4] = assay: Anti-proliferative activity against human UW228 cells assessed as reduction in cell viability incubated for 48 hrs by MTT assay; format: functional, cell-based; settings: UW228, 48 h; how it was run: as §1
HD-MB03 = assay: Anti-proliferative activity against human HD-MB03 cells assessed as reduction in cell viability incubated for 96 hrs by MTT assay; format: functional, cell-based; settings: HD-MB03, 96 h; how it was run: as §1
D341 cell line = assay: Induction of apoptosis in human D341 cells assessed as increase in population of cells in sub-G1 phase at 500 nM incubated for 72 hrs by ELISA; format: functional, cell-based
D283 Med = assay: Anti-proliferative activity against human D283 cells assessed as reduction in cell viability incubated for 120 hrs by MTT assay; format: functional, cell-based; how it was run: as §1
[5] = target: Bromodomain-containing protein 4 (Homo sapiens) (UniProt O60885); settings: ONS-76, dose 500.0 nM, time 24.0 hrs
[6] = target: Bromodomain-containing protein 4 (Homo sapiens) (UniProt O60885); settings: Daoy, dose 500.0 nM, time 72.0 hrs

**Q.** Which Activity (ONS-76 [1]) does the source give for `Cc1sc2c(c1C)C(c1ccc(Cl)cc1)=N[C@@H](CC(=O)OC(C)(C)C)c1nnc(C)n1-2` here?
**A.** Active

**Q.** What about the Activity (ONS-76 [2]) of the same molecule?
**A.** Active

**Q.** And the IC50 (UW228 [3])?
**A.** > 1000 nM

**Q.** What about the IC50 (UW228 [4]) of the same molecule?
**A.** > 1000 nM

**Q.** And the IC50 (HD-MB03)?
**A.** 172 nM

**Q.** And the Activity (D341 cell line)?
**A.** Active

**Q.** What about the IC50 (D283 Med) of the same molecule?
**A.** 316 nM

**Q.** And the inhibition [5]?
**A.** Active

**Q.** What about the inhibition [6] of the same molecule?
**A.** Active
